# Reference: ChEMBL document CHEMBL4138242, “Synthesis and antibacterial evaluation of novel cationic chalcone derivatives possessing broad spectrum antibacterial activity” (Eur J Med Chem, 2018)
# Active and inactive are the calls of the source.
# Key:
# [1] = test system: Staphylococcus aureus; experiment: Ratio of MIC for Staphylococcus aureus ATCC 29213 after 20 passages to MIC for Staphylococcus aureus ATCC 29213 before 20 passages; assay type: functional
# How it was run: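 The MIC was first measured by broth microdilution. Cells grown at MIC/2 were then carried into a fresh MIC assay after each 24 h, repeated over 20 serial passages. Norfloxacin (S. aureus) and colistin (E. coli) served as control antibiotics. Resistance was defined as a >4-fold rise over the original MIC.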
# [2] = test system: Staphylococcus aureus; experiment: Bactericidal activity against Staphylococcus aureus ATCC 29213 at 6 times MIC after 6 hrs by time-kill assay; assay type: functional, organism-based
# How it was run: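 An overnight culture was diluted 1:10,000 in MHB and grown at 37 °C and 225 rpm for 2 h or 5 h. It was then challenged in tubes at 6× and 8× MIC, with vancomycin (6 µg/mL) as comparator. At intervals, aliquots were pelleted, resuspended in PBS, and tenfold dilutions plated on MHA overnight at 37 °C to give CFU/mL. Biological replicates were run.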
SMILES,Ratio [1],Activity [2]
CCn1cc(C(=O)O)c(=O)c2cc(F)c(N3CCNCC3)cc21 [NORFLOXACIN],256,
CN[C@H](CC(C)C)C(=O)N[C@H]1C(=O)N[C@@H](CC(N)=O)C(=O)N[C@H]2C(=O)N[C@H]3C(=O)N[C@H](C(=O)N[C@H](C(=O)O)c4cc(O)cc(O)c4-c4cc3ccc4O)[C@H](O)c3ccc(c(Cl)c3)Oc3cc2cc(c3O[C@@H]2O[C@H](CO)[C@@H](O)[C@H](O)[C@H]2O[C@H]2C[C@](C)(N)[C@H](O)[C@H](C)O2)Oc2ccc(cc2Cl)[C@H]1O,,inactive
